ChEMBL document CHEMBL4406859, “Antitumor and antiviral activities of 4-substituted 1,2,3-triazolyl-2,3-dibenzyl-L-ascorbic acid derivatives” (Eur J Med Chem, 2019)
The source made the active and inactive calls. No cut-off for these calls is given here.

What was measured:
[1] = test system: A549; test: Antiproliferative activity against human A549 cells assessed as reduction in cell viability incubated for 72 hrs by MTT assay; format: functional, cell-based; conditions: A549, 72 h
Procedure, shortened: (§1)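 Cells (ATCC) grown in DMEM with 10 FBS, penicillin/streptomycin, 2 mM glutamine, 37 °C, 5 CO2. 5000 cells/well seeded; after 24 h, freshly prepared dilutions at five concentrations (0.01–100 μM) added for 72 h. MTT read-out; absorbance converted to percentage growth by NIH formulas. Two experiments in quadruplicate; IC50 by linear regression.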

[2] = test system: CFPAC-1; test: Antiproliferative activity against human CFPAC-1 cells assessed as reduction in cell viability incubated for 72 hrs by MTT assay; format: functional, cell-based; conditions: Homo sapiens, CFPAC-1, 72 h; read-out: IC50; procedure, shortened: as §1
[3] = test system: HFF; test: Cytotoxicity against human HFF cells assessed as reduction in cell viability incubated for 72 hrs by MTT assay; format: cell-based; procedure, shortened: as §1
[4] = test system: HCT-116; test: Antiproliferative activity against human HCT116cells assessed as reduction in cell viability incubated for 72 hrs by MTT assay; format: functional, cell-based; conditions: HCT-116, 72 h; procedure, shortened: as §1
[5] = test system: Influenza A virus H3N2; test: Antiviral activity against Influenza A virus (A/HK/7/87(H3N2)) infected in dog MDCK cells assessed as reduction in virus-induced cytopathogenicity incubated for 7 days by microscopic analysis; format: functional, organism-based; conditions: A/Hong Kong/7/1987(H3N2); for EC50: 168 h
[6] = test system: MCF7; test: Antiproliferative activity against human MCF7 cells assessed as reduction in cell viability incubated for 72 hrs by MTT assay; format: functional, cell-based; conditions: MCF7, 72 h; procedure, shortened: as §1
[7] = test system: Influenza B virus; test: Antiviral activity against Influenza B virus (B/Ned/537/05) infected in dog MDCK cells assessed as reduction in virus-induced cytopathogenicity incubated for 7 days by microscopic analysis; format: functional, organism-based; conditions: for EC50: 168 h
[8] = test system: SW-620; test: Antiproliferative activity against human SW620 cells assessed as reduction in cell viability incubated for 72 hrs by MTT assay; format: functional, cell-based; conditions: SW-620, 72 h; procedure, shortened: as §1
[9] = test system: Influenza A virus H3N2; test: Antiviral activity against Influenza A virus (A/HK/7/87(H3N2)) infected in dog MDCK cells assessed as reduction in virus-induced cytopathogenicity incubated for 7 days by MTS assay; format: functional, organism-based; conditions: A/Hong Kong/7/1987(H3N2); for EC50: 168 h
[10] = test system: Influenza A virus; test: Antiviral activity against Influenza A virus (A/Ned/378/05(H1N1)) infected in dog MDCK cells assessed as reduction in virus-induced cytopathogenicity incubated for 7 days by MTS assay; format: functional, organism-based; conditions: for EC50: Influenza A virus, A/Ned/378/05(H1N1), MDCK, 168 h
[11] = test system: Influenza A virus; test: Antiviral activity against Influenza A virus (A/Ned/378/05(H1N1)) infected in dog MDCK cells assessed as reduction in virus-induced cytopathogenicity incubated for 7 days by microscopic analysis; format: functional, organism-based; conditions: for EC50: Influenza A virus, A/Ned/378/05(H1N1), MDCK, 168 h
[12] = test system: HepG2; test: Antiproliferative activity against human HepG2 cells assessed as reduction in cell viability incubated for 72 hrs by MTT assay; format: functional, cell-based; conditions: HepG2, 72 h; procedure, shortened: as §1
[13] = test system: MDCK; test: Cytotoxicity against dog MDCK cells assessed as reduction in cell viability incubated for 3 days by coulter counter method; format: cell-based, Canis lupus familiaris; conditions: mdck, 72 h
[14] = test system: Influenza B virus; test: Antiviral activity against Influenza B virus (B/Ned/537/05) infected in dog MDCK cells assessed as reduction in virus-induced cytopathogenicity incubated for 7 days by MTS assay; format: functional, organism-based; conditions: for EC50: 168 h
[15] = Cytotoxicity against dog MDCK cells assessed as minimum cytotoxic concentration by observing alteration in cell morphology incubated for 3 days by microscopic analysis; format: cell-based, Canis lupus familiaris
[16] = test system: HeLa; test: Antiproliferative activity against human HeLa cells assessed as reduction in cell viability incubated for 72 hrs by MTT assay; format: functional, cell-based; procedure, shortened: as §1
[17] = test system: Reovirus sp.; test: Antiviral activity against Reovirus infected in vero cells assessed as reduction in virus-induced cytopathogenicity incubated for 7 days by microscopic analysis; format: functional, organism-based
[18] = test system: Human adenovirus 2; test: Antiviral activity against Human adenovirus 2 infected in human HELF cells assessed as reduction in virus-induced cytopathogenicity incubated for 7 days by microscopic analysis; format: functional, organism-based
[19] = test system: Human alphaherpesvirus 3; test: Antiviral activity against thymidine kinase positive Varicella zoster virus infected in human HELF cells assessed as reduction in virus-induced cytopathogenicity incubated for 7 days by Giemsa staining based microscopic analysis; format: functional, organism-based; conditions: Human alphaherpesvirus 3, HELF, 168 h
[20] = test system: Human alphaherpesvirus 1; test: Antiviral activity against Herpes simplex virus 1 KOS infected in human HELF cells assessed as reduction in virus-induced cytopathogenicity incubated for 7 days by microscopic analysis; format: functional, organism-based; conditions: strain KOS
[21] = Cytotoxicity against human HELF cells assessed as reduction in cell viability incubated for 3 days by coulter counter method; format: cell-based; conditions: 72 h
Procedure, shortened: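 HEL cells seeded at 5 x 10^3/well and allowed to proliferate 24 h, then exposed to graded compound concentrations for 3 days at 37 °C. Cell number counted with a Coulter counter.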

[22] = test system: Human alphaherpesvirus 3; test: Antiviral activity against thymidine kinase deficient Varicella zoster virus infected in human HELF cells assessed as reduction in virus-induced cytopathogenicity incubated for 7 days by Giemsa staining based microscopic analysis; format: functional, organism-based; conditions: Human alphaherpesvirus 3, HELF, 168 h
[23] = test system: Human alphaherpesvirus 1; test: Antiviral activity against Herpes simplex virus 1 TK-KOS-ACV infected in human HELF cells assessed as reduction in virus-induced cytopathogenicity incubated for 7 days by microscopic analysis; format: functional, organism-based
[24] = test system: Human alphaherpesvirus 2; test: Antiviral activity against Herpes simplex virus 2 G infected in human HELF cells assessed as reduction in virus-induced cytopathogenicity incubated for 7 days by microscopic analysis; format: functional, organism-based
[25] = test system: Coxsackievirus B4; test: Antiviral activity against Human coxsackievirus B4 infected in vero cells assessed as reduction in virus-induced cytopathogenicity incubated for 7 days by microscopic analysis; format: functional, organism-based
[26] = test system: Human coronavirus 229E; test: Antiviral activity against Human coronavirus 229E infected in human HELF cells assessed as reduction in virus-induced cytopathogenicity incubated for 7 days by microscopic analysis; format: functional, organism-based
[27] = test system: Cytomegalovirus; test: Antiviral activity against Cytomegalovirus AD169 infected in human HELF cells assessed as reduction in virus-induced cytopathogenicity incubated for 7 days by Giemsa staining based microscopic analysis; format: functional, organism-based; conditions: Human betaherpesvirus 5, AD169, HELF, 168 h
Procedure, shortened: (§2)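 Confluent HEL fibroblasts infected with CMV (Davis or AD-169) at 100 PFU/well for 2 h. Residual virus removed, then medium with graded compound concentrations added (duplicate). Incubated 7 days at 37 °C. Cytopathogenicity scored microscopically after ethanol fixation and Giemsa staining. EC50 read from plots of % cytopathogenicity versus concentration.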

[28] = test system: Cytomegalovirus; test: Antiviral activity against Cytomegalovirus Davis infected in human HELF cells assessed as reduction in virus-induced cytopathogenicity incubated for 7 days by Giemsa staining based microscopic analysis; format: functional, organism-based; conditions: Human betaherpesvirus 5, Davis, 168 h; procedure, shortened: as §2
[29] = Cytotoxicity against human HELF cells assessed as minimum cytotoxic concentration by observing alteration in cell morphology incubated for 3 days by microscopic analysis; format: cell-based; conditions: HELF cells
Procedure, shortened: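 Read-out is the minimum cytotoxic concentration (MCC): the lowest compound concentration giving a microscopically detectable change in cell morphology. Measured on confluent human embryonic lung (HEL) fibroblast cultures exposed to a range of compound concentrations.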

[30] = test system: Sindbis virus; test: Antiviral activity against Sindbis virus infected in vero cells assessed as reduction in virus-induced cytopathogenicity incubated for 7 days by microscopic analysis; format: functional, organism-based

SMILES	IC50 [1] [µM]	IC50 [2] [µM]	IC50 [3] [µM]	IC50 [4] [µM]	EC50 [5] [µM]	IC50 [6] [µM]	EC50 [7] [µM]	IC50 [8] [µM]	EC50 [9] [µM]	EC50 [10] [µM]	EC50 [11] [µM]	IC50 [12] [µM]	CC50 [13] [µM]	EC50 [14] [µM]	MCC at 72 h [15] [µM]	IC50 [16] [µM]	also measured
O=C1O[C@H]([C@@H](O)Cn2ccnn2)C(OCc2ccccc2)=C1OCc1ccccc1	> 100	> 100	0.61	> 100	45	> 100	> 100	> 100	53.9	35.1	75	> 100	> 100	> 100	> 100	> 100	
CC(=O)N[C@H]1[C@H]([C@H](O)[C@H](O)CO)OC(C(=O)O)=C[C@@H]1N=C(N)N [ZANAMIVIR]					0.4		0.4		0.01				≥ 100	0.4	> 100		
O=C1O/C(=C\Cn2cc(-c3cccc(O)c3)nn2)C(OCc2ccccc2)=C1OCc1ccccc1	23.3	33.7	42.6	63.6		27.8		69.8				61.7				74.8	Activity [17]: inactive; Activity [18]: inactive; Activity [5]: inactive; EC50 [19]: 11.6 µM; Activity [7]: inactive; Activity [20]: inactive; Activity [9]: inactive; Activity [10]: inactive; CC50 [21]: 11.1 µM; EC50 [22]: 14.7 µM; Activity [23]: inactive; Activity [24]: inactive; Activity [11]: inactive; Activity [14]: inactive; Activity [25]: inactive; Activity [26]: inactive; EC50 [27]: 9.36 µM; EC50 [28]: 8.94 µM; MCC at 72 h [29]: 100 µM; Activity [30]: inactive
CC(N)C12CC3CC(CC(C3)C1)C2 (stereo not drawn) [RIMANTADINE]					0.01		> 200		0.01	> 200	> 200		> 200	> 200	> 200		
